Source: PubChem BioAssay
The source made the active and inactive calls.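 How the source made its calls, unless noted: active means NADPH fluorescence slope more negative than the mean of all samples by about 3 SD, 99.7% confidence; inactive means the rest.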

Key:
[1] = inhibitors of TNFa-induced NFkB p65 translocation, primary screen, imaging, HUVEC, MLSMR starter and 10KST1 sets (AID 438;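 active means inhibition above 20% together with a positive visual image hit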;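 further: compound added about 3h40 before a 20 min TNFalpha stimulation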;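 on inhibition: signal is the nuclear over cytoplasmic p65 intensity ratio per well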); conditions: HUVEC TNFa-induced p65 nuclear translocation; cell count: measured here: nuclei count (cytotoxicity indicator), at 2.08 µM; inhibition: at 2 µM, stronger effect = higher value, 0% TNFa-plus-vehicle, 100% no-TNFa wells
[2] = endothelial E-selectin expression blockers – imaging, HUVEC, immunofluorescence, MLSMR starter and 10KST1 sets, primary screen (AID 487;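 active means visually confirmed hit in the image check and inhibition above 20%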;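 on inhibition: signal is fraction of cell area covered by stained E-selectin grains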;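 on nuclei count: 100% = median nuclei count of all wells on the same plate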); conditions: HUVEC TNFalpha-induced E-selectin immunofluorescence imaging, at 2 µM; inhibition: stronger effect = higher value; nuclei count: measured here: cell number, toxicity
[3] = Primary imaging screen for DUSP6 inhibitors that restore phospho-Erk in transfected HeLa cells, chemical complementation (AID 609;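 active means compounds giving at least 50% inhibition in the cell-based MKP-3 phosphatase rescue imaging test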;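 on inhibition: phospho-Erk level distribution per well compared with pooled transfected vehicle control wells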); conditions: HeLa MKP-3 transfected, phospho-Erk imaging KS statistic, at 10 µM, cells stimulated with TPA for 15 min
[4] = biological target: Dual specificity protein phosphatase 6 (Homo sapiens) (UniProt Q16828); test: as above; conditions: HeLa MKP-3 transfected, phospho-Erk imaging KS statistic; at 10 µM; stronger effect = higher value; cells stimulated with TPA for 15 min
[5] = biological target: Voltage-gated potassium channel subunit beta-2 (Rattus norvegicus) (UniProt P62483); test: inhibitors of rat Kvbeta2 reductase activity – biochemical, NADPH fluorescence, primary screen (AID 622;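 active means fluorescence slope higher than the sample average by over 3 SD, cut at about -0.22 in these data, passing the limit was not always enough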;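 further: slope of raw intensity against log time taken from 70 to 1610 s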); conditions: recombinant KvBeta, 4-cyanobenzaldehyde reduction, at 10 µM, stronger effect = higher value
[6] = biological target: Voltage-gated potassium channel subunit beta-2 (Rattus norvegicus) (UniProt P62483); test: enhancers of rat Kvbeta2 NADPH turnover – biochemical, NADPH fluorescence, primary screen (AID 623); conditions: Recombinant KvBeta, NADPH fluorescence decrease slope, 10 min; at 10 µM; stronger effect = lower value;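 further: fluorescence intensity change per second fitted from 20 to 320 s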
[7] = biological target: Alpha-2C adrenergic receptor (Homo sapiens) (UniProt P18825); test: compounds altering alpha2C-coupled GIRK flux – cell-based, HEK293 alpha2C/GIRK1/2, thallium flux, primary screen (AID 624;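 active means fluorescence slope after compound addition differing from the mean of all screened samples at 99.7% confidence, in either direction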;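 further: slope of fluorescence ratio to pre-addition baseline per second over 15 to 24 s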); conditions: thallium flux BTC fluorescence, at 10 µM, actives lie on both sides
[8] = inhibitors of larval lipid processing in zebrafish, primary screen, whole organism, PED6 fluorescence, gall bladder and intestine (AID 686;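 active means a full or partial loss of lipid-probe fluorescence in the fish gall bladder, intestine or both, judged by eye; inactive means no fluorescence loss, or compound toxic to the fish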;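 further: larvae 5 to 7 days old with five fish per well; signal comes from phospholipase A2 cleavage of quenched PED6 carried via bile; overnight exposure to compound and PED6 before scoring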); conditions: Zebrafish larvae PED6 lipid processing, fluorescence scoring; screened at 20 µM (by protocol)
How it was run: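 Doses: 20 µM single dose. Test system: live zebrafish larvae aged 5-7 days, whole organism. Quantity: five larvae per well. Measured by: By-eye fluorescence microscopy. Reagent: ingested quenched lipid PED6 at 100 nM. Read-out: visual per-well fluorescence inhibition score. Times: overnight exposure of larvae to compound plus PED6.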

[9] = loss of swimming-algae plug formation – whole organism, Chlamydomonas reinhardtii, WT vs cilia-less mutant, absorbance, 96-well, primary screen (AID 463189;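 active means inhibition at or above 50% relative to wild type and mutant plate controls; inactive means inhibition below 50%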;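 further: 0% = wild type cc124 cells in DMSO and 100% = ciliumless bld1 mutant cells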); conditions: Chlamydomonas reinhardtii gravitaxis, OD600 absorbance, 2 days; at 10 µM; stronger effect = higher value
[10] = measured here: cell density z-score
[11] = measured here: nuclear c-Myc green intensity z-score
[12] = measured here: nuclear pErk red intensity z-score, stronger effect = higher value

Chain of Voltage-gated potassium channel subunit beta-2 (Rattus norvegicus) (P62483 whole entry, looked up): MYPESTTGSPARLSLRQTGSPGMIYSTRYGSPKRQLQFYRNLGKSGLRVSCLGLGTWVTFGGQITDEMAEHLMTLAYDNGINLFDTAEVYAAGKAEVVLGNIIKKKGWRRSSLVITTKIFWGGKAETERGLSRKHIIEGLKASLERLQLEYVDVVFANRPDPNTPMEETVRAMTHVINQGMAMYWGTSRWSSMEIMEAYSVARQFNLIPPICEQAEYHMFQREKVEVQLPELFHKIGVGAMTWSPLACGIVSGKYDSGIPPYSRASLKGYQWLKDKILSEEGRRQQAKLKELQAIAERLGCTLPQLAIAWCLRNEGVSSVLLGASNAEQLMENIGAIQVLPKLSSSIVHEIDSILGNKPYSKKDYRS
Chain of Alpha-2C adrenergic receptor (Homo sapiens) (P18825 whole entry, looked up): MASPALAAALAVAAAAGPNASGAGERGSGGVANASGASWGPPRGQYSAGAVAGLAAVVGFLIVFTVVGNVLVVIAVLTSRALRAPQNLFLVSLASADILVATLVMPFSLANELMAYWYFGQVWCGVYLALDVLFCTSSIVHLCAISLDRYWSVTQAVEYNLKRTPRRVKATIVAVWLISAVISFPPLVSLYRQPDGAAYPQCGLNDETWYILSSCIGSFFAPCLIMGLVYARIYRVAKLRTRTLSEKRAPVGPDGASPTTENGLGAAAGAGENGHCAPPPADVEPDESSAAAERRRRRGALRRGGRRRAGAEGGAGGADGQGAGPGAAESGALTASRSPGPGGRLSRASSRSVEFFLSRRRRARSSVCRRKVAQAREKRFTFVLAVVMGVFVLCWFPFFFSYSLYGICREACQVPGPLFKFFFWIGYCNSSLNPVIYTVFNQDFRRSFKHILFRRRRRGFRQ
Chain of Dual specificity protein phosphatase 6 (Homo sapiens) (Q16828 whole entry, looked up): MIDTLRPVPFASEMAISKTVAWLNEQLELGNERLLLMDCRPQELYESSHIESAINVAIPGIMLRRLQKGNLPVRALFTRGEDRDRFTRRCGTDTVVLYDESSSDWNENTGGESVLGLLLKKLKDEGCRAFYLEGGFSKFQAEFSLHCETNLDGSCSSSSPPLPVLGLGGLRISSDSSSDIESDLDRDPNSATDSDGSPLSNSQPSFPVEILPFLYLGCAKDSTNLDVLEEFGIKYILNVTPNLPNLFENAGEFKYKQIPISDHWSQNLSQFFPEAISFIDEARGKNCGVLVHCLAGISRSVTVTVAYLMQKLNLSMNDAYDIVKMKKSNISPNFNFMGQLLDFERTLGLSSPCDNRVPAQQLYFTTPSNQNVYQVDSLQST

SMILES | cell count [1] | inhibition [1] | inhibition [2] | nuclei count [2] [%] | z-score [3, 10] | z-score [3, 11] | z-score [3, 12] | inhibition [4] | fluorescence slope [5] | NADPH fluorescence slope [6] | slope [7] | outcome [8] | inhibition [9]
CCOC(=O)c1cc(C)n(-c2ccc(OC)c(OC)c2)c1C | 530 | -8.1% (inactive) | -25.1% (inactive) | 122 | 1.68 | -2.38 | -0.201 | 5.57% (inactive) | -0.516 (inactive) | -0.000114 (inactive) | 0.00418 (inactive) | inactive | -0.885% (inactive)
Cc1noc(NS(=O)(=O)c2ccc(NC(=O)COc3ccccc3)cc2)c1C | 641 | -10.1% (inactive) | 29.8% (inactive) | 182 | -0.876 | 0.527 | -0.0095 | -11.5% (inactive) | -0.376 (inactive) | -3.7e-05 (inactive) | 0.00522 (inactive) | inactive | 4.64% (inactive)
Cc1ccc(C#N)c(SCc2cc3c(cc2Cl)OCO3)n1 | 538 | -31.1% (inactive) | -76.1% (inactive) | 159 | -0.24 | -0.891 | -0.243 | -2.47% (inactive) | -0.515 (inactive) | -6.3e-05 (inactive) | 0.00686 (inactive) | inactive | 28.8% (inactive)
Nc1c(C(=O)NCC2CCCO2)c2nc3ccccc3nc2n1/N=C/c1ccncc1 (stereo unspecified) | 470 | -2.9% (inactive) | -109% (inactive) | 110 | 1.93 | -0.485 | 0.517 | 22.8% (inactive) | -0.507 (inactive) | -3.7e-05 (inactive) | 0.00723 (inactive) | inactive | -25.5% (inactive)
C=CCn1cnc2c(c1=O)c1nc3ccccc3nc1n2-c1ccc(Cl)cc1 | 479 | -0.2% (inactive) | -57.8% (inactive) | 97.9 | 0.198 | -0.115 | -0.677 | 3.5% (inactive) | -0.489 (inactive) | -1.8e-05 (inactive) | 0.00468 (inactive) | inactive | 22.7% (inactive)
O=C(Nc1ccc2c(c1)OCCO2)c1ccc(Br)o1 | 587 | 3.2% (inactive) | 6.1% (inactive) | 143 | 0.114 | -1.76 | -1.37 | -1.75% (inactive) | -0.295 (inactive) | -8.8e-06 (inactive) | 0.00481 (inactive) | inactive | 12.8% (inactive)
COC(=O)c1ccccc1N1C(=O)[C@@H]2C(c3ccc(Br)cc3)=NO[C@@H]2C1=O | 269 | -12.6% (inactive) | 0.3% (inactive) | 89.9 | -0.914 | 2.06 | -1.22 | 1.75% (inactive) | -0.458 (inactive) | -7.9e-05 (inactive) | 0.00516 (inactive) | inactive | -19.6% (inactive)
CC(=O)C1(C)OC(N)=C(C#N)C(c2ccccc2)C1(C#N)C#N (stereo unspecified) | 511 | -7.2% (inactive) | -76.9% (inactive) | 155 | 0.834 | -0.296 | -1.55 | -2.91% (inactive) | -0.377 (inactive) | 2.9e-06 (inactive) | 0.00393 (inactive) | inactive | 23.7% (inactive)
COc1ccc(C(CC(=O)N2CCOCC2)C(C)C)cc1 (stereo unspecified) | 486 | 10.6% (inactive) | -31.9% (inactive) | 97.9 | -1.63 | 1.26 | -0.603 | -5.26% (inactive) | -0.476 (inactive) | -7e-06 (inactive) | 0.00515 (inactive) | inactive | 19.8% (inactive)
CN(C)c1nc2n(c(=S)n1)CCS2 | 604 | -3.2% (inactive) | -204% (inactive) | 109 | -0.355 | -0.0746 | 0.173 | 16.1% (inactive) | -0.409 (inactive) | -2e-05 (inactive) | 0.00562 (inactive) | inactive | -16.2% (inactive)
O=C(Nn1cnnc1)C(c1ccccc1)c1ccccc1 | 338 | -3.7% (inactive) | -164% (inactive) | 159 | 1.4 | 0.734 | 1.08 | 1.75% (inactive) | -0.417 (inactive) | -7.3e-05 (inactive) | 0.00619 (inactive) | inactive | 17.9% (inactive)
CCCC(=O)N1CCN(c2nc(CC(C)C)c3c(c2C#N)CCC3)CC1 | 529 | -8.3% (inactive) | -117% (inactive) | 130 | -0.247 | 0.583 | 0.103 | -5.26% (inactive) | -0.5 (inactive) | -1.9e-05 (inactive) | 0.00433 (inactive) | inactive | -3.24% (inactive)
Cc1c(/C(O)=C2\C(=O)C(=O)N(CCCN(C)C)C2c2ccccc2)cnn1-c1ccccc1 (stereo unspecified) | 528 | 1.1% (inactive) | -134% (inactive) | 139 | -0.232 | 0.596 | 1.69 | 1.6e-07% (inactive) | -0.579 (inactive) | -2.7e-05 (inactive) | 0.00616 (inactive) | inactive | -16.4% (inactive)
Cc1c(N=Cc2c(O)n(C3CCCCC3)c(=O)[nH]c2=O)c(=O)n(-c2ccccc2)n1C | 671 | -20.1% (inactive) | -93.8% (inactive) | 139 | -0.195 | -1.05 | 0.314 | 21% (inactive) | -0.396 (inactive) | -3e-05 (inactive) | 0.00508 (inactive) | active; weak signal in gallbladder and intestine | -4.72% (inactive)
Cc1nnc(SCc2nc3ccccc3[nH]2)s1 | 417 | -9.9% (inactive) | -178% (inactive) | 172 | 1.08 | -0.712 | -0.186 | -5.89% (inactive) | -0.368 (inactive) | -5.3e-05 (inactive) | 0.00478 (inactive) | inactive | 9.63% (inactive)
O=C(Oc1ccccc1N1C(=O)CCC1=O)c1ccco1 | 545 | 4.9% (inactive) | -119% (inactive) | 118 | 0.222 | -0.0545 | 0.413 | 3.5% (inactive) | -0.557 (inactive) | -6.4e-05 (inactive) | 0.0069 (inactive) | inactive | -13.9% (inactive)
COc1ccc(CCNC(=O)c2ccc(=O)[nH]n2)cc1OC | 452 | -9.3% (inactive) | -124% (inactive) | 113 | -0.121 | -0.331 | -0.384 | 7.48% (inactive) | -0.517 (inactive) | -0.000115 (inactive) | 0.00414 (inactive) | inactive | 1.24% (inactive)
CC(=O)N1CC=C2C(C#N)=C(N)C(C#N)(C#N)[C@H](c3ccoc3)[C@H]2C1 | 364 | -12.2% (inactive) | -63% (inactive) | 90.4 | 0.865 | 0.398 | -2.11 | -4.7% (inactive) | -0.371 (inactive) | 7.7e-06 (inactive) | 0.00495 (inactive) | inactive | -0.734% (inactive)
CCCCOc1ccccc1/C=c1/sc2nc(-c3oc4ccccc4c3C)nn2c1=O | 431 | 0.7% (inactive) | -36.7% (inactive) | 128 | 0.907 | 2.04 | -0.0877 | 2.46% (inactive) | -0.325 (inactive) | -1e-05 (inactive) | 0.00462 (inactive) | inactive | -7.58% (inactive)
C=C(C)CN1CCN(c2c(CCC#N)c(C)c(C#N)c3nc4ccccc4n23)CC1 | 553 | -17.5% (inactive) | -77% (inactive) | 159 | -0.509 | -0.729 | -0.345 | -4.27% (inactive) | -0.00664 (inactive) | -2.3e-06 (inactive) | 0.00756 (inactive) | inactive | 17.9% (inactive)
C=CCOC(=O)C(C#N)c1nc2ccccc2nc1N1CCN(c2ccccc2OCC)CC1 (stereo unspecified) | 543 | -30.2% (inactive) | -94.9% (inactive) | 165 | -0.552 | -0.297 | 0.325 | -11.5% (inactive) | -0.494 (inactive) | -3.6e-05 (inactive) | 0.00373 (inactive) | inactive | -7.78% (inactive)
CCOc1ccc(-n2c3nc4ccccc4nc3c3c(=O)n(Cc4ccco4)cnc32)cc1 | 381 | -13% (inactive) | -105% (inactive) | 171 | 0.174 | 0.579 | -1.27 | -7.01% (inactive) | -0.417 (inactive) | -0.000107 (inactive) | 0.00519 (inactive) | inactive | -0.886% (inactive)
COc1ccc(C(=O)N2CCC(N3CCN(c4ccccc4)CC3)CC2)cc1OC | 420 | -28.9% (inactive) | -222% (inactive) | 170 | 1.05 | -0.675 | -0.812 | 17.7% (inactive) | -0.348 (inactive) | 9.9e-06 (inactive) | 0.00411 (inactive) | inactive | 29.9% (inactive)
COC(=O)c1ccc(Cn2nnc3c(sc4nc(N5CCOCC5)c5c(c43)CCCC5)c2=O)o1 | 558 | -14.8% (inactive) | -101% (inactive) | 153 | 0.962 | -1.77 | -0.316 | 24.4% (inactive) | -0.275 (inactive) | 2.3e-06 (inactive) | 0.00716 (inactive) | active; weak signal in gallbladder and intestine | -3.46% (inactive)
Cc1cc(=O)oc(C)c1C(=O)Nc1cccc2nonc12 | 404 | -0.5% (inactive) | -61.8% (inactive) | 132 | 1.68 | -1.68 | -0.173 | -4.7% (inactive) | -0.297 (inactive) | -2.7e-05 (inactive) | 0.00487 (inactive) | inactive | -5.97% (inactive)
COc1cccc(-c2nc(NCc3ccco3)c3ccccc3n2)c1O | 550 | 3% (inactive) | -7.1% (inactive) | 113 | 0.234 | 1.11 | 1.04 | -10.5% (inactive) | -0.282 (inactive) | -1.4e-05 (inactive) | 0.00506 (inactive) | inactive | 14.5% (inactive)
COc1ccc(-c2nn3c(COc4ccccc4)nnc3s2)cc1OC | 597 | -0.7% (inactive) | 33.6% (inactive) | 96.3 | 1.18 | -0.256 | -1 | -0.674% (inactive) | -0.395 (inactive) | -6e-05 (inactive) | 0.00544 (inactive) | inactive | -1.36% (inactive)
